Columns and labels:
A549 cells = assay: Metabolomics of steady-state metabolite levels in A549 cells; assay type: cell-based, human; settings: 24 hr, 0.5 uM for 9
recombinant PKM2 = recombinant PKM2 (Homo sapiens, UniProt P14618); assay: Biochemical activity assay against recombinant PKM2; settings: for reactivation of PKM2 inhibited by phenylalanine: PKM2 preincubated with phenylalanine for 30 min
Procedure, shortened: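 Recombinant PKM2 was preincubated with phenylalanine for 30 min. Test compound or FBP was then added for 30 min, after which pyruvate kinase activity was measured.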

Sequence of recombinant PKM2 (P14618 whole entry): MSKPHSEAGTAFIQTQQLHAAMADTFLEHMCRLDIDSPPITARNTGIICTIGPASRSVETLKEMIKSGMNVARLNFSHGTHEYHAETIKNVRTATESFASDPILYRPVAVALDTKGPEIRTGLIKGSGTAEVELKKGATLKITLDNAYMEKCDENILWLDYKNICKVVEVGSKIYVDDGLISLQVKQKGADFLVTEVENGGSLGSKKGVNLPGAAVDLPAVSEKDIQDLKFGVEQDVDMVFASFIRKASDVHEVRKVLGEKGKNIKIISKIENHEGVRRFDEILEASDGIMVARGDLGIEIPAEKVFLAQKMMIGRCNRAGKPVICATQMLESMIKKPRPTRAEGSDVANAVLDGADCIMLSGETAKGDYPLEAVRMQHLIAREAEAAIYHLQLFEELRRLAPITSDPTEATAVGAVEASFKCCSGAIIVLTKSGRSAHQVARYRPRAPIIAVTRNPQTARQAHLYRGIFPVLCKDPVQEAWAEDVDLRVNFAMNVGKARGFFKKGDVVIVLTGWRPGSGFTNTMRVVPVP

## CCCCS(=N)(=O)CC[C@H](N)C(=O)O (stereo partly shown) [BSO, buthionine sulfoxime]
A549 cells
  changes in steady-state metabolite levels: induced robust changes in steady-state metabolite pools

## O=C(COP(=O)(O)O)[C@@H](O)[C@H](O)[C@H](O)COP(=O)(O)O [FBP, fructose 1,6-bisphosphate]
Recombinant PKM2
  reactivation of PKM2 inhibited by phenylalanine: partially reactivate PKM2 to the low basal level of activity

## N[C@@H](CO)C(=O)O [Serine, serine]
Recombinant PKM2; PKM2 inhibited with phenylalanine
  change in potency for PKM2 inhibited with phenylalanine: eight times loss in potency
Recombinant PKM2
  reactivation of PKM2 inhibited by phenylalanine: partially restore the activity of PKM2

From publication PMC3775715 (Chemistry & biology, 2012)
